# Laboratory results reported in ChEMBL document CHEMBL1138602, “Discovery of sodium 6-[(5-chloro-2-{[(4-chloro-2-fluorophenyl)methyl]oxy}phenyl)methyl]-2-pyridinecarboxylate (GSK269984A) an EP(1) receptor antagonist for the treatment of inflammatory pain” (Bioorg Med Chem Lett, 2009).
# Key:
# [1] = tested on: MDR1; assay: Permeability in dog MDCK2 cells over expressing MDR1 assessed as efflux ratio after 1 hr; conditions: MDCK-MDR1
# [2] = Lipophilicity, log D at pH 7.4; format: physicochemical; conditions: buffer
# [3] = biological target: T1, Prostaglandin E2 receptor EP1 subtype (Homo sapiens, UniProt P34995); assay: Antagonist activity at human recombinant EP1 receptor expressed in CHO cells assessed as inhibition of PGE2-mediated intracellular calcium mobilization by FLIPR method; format: functional, cell-based
# T1 sequence (P34995 whole entry): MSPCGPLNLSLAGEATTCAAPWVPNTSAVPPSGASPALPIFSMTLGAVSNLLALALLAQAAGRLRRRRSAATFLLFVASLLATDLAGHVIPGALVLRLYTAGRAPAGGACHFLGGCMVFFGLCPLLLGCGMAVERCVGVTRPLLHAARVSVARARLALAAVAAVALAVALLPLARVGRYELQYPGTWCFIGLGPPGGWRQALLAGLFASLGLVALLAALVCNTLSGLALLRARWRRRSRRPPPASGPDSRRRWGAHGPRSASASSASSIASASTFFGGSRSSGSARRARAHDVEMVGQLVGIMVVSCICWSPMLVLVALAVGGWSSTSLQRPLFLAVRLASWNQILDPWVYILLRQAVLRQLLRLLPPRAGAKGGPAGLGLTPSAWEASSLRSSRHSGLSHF
# Method in brief: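 CHO cells recombinantly overexpressing human EP1 receptor; antagonism measured as block of PGE2-mediated intracellular Ca2+ mobilization. Values are the mean of at least three experiments with standard deviations.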
# [4] = tested on: Rattus norvegicus; assay: […] activity against complete Freund's adjuvant induced inflammatory pain in po dosed rat assessed as reversal of hypersensitivity post-adjuvant challenge after 1 hr; format: functional
# Method in brief: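 Rats given adjuvant by intraplantar injection; oral dosing at 1, 3 and 10 mg/kg 23 h later. Hypersensitivity assessed by weight-bearing 1 h post-dose. ED50 derived across doses.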
# [5] = Solubility in FaSSIF after 0.5 hrs; format: physicochemical
# Method in brief: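 Solubility determined in water, FaSSIF and FeSSIF, all read at the 0.5 h time point.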
# [6] = biological target: Prostaglandin F2-alpha receptor (Homo sapiens, UniProt P43088); assay: Inhibition of FP receptor
# [7] = biological target: Prostacyclin receptor (Homo sapiens, UniProt P43119); assay: Inhibition of IP receptor
# [8] = biological target: T2, Thromboxane A2 receptor (Homo sapiens, UniProt P21731); assay: Inhibition of TP receptor
# T2 sequence (P21731 whole entry): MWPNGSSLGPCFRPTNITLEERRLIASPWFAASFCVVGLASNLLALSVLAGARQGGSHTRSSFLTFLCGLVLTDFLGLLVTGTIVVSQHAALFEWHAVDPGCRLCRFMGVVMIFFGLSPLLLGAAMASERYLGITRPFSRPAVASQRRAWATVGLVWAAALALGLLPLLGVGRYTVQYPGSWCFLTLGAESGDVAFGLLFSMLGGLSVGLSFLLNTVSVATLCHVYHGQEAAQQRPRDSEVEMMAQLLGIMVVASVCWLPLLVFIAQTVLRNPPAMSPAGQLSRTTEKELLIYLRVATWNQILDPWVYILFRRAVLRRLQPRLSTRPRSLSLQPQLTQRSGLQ
# [9] = Drug level in blood of complete Freund's adjuvant induced rat inflammatory pain model at 10 mg/kg, bid measured after 1 hr on day 1; format: ADME, organism-based; set-up: dose 10 mg/kg; conditions: read-out: Drug uptake
# Method in brief: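 Satellite group dosed at 10 mg/kg b.i.d. for 5 days; blood sampled 1 h post-dose on day 1 and on day 5.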
# [10] = Drug level in blood of complete Freund's adjuvant-induced rat inflammatory pain model at 10 mg/kg, po administered after 23 hrs of adjuvant challenge measured after 1 hr; format: ADME, organism-based; set-up: dose 10 mg/kg, route oral; conditions: read-out: Drug uptake
# Method in brief: (§1)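 CFA rat study: oral doses of 1, 3 or 10 mg/kg given 23 h after intraplantar adjuvant, samples 1 h post-dose. Blood values are the mean from seven animals. Brain values are the mean from three animals.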
# [11] = Drug level in brain of complete Freund's adjuvant-induced rat inflammatory pain model at 3 mg/kg, po administered after 23 hrs of adjuvant challenge measured after 1 hr; format: ADME, organism-based; set-up: dose 3 mg/kg, route oral; conditions: read-out: Drug uptake; method in brief: as §1
# [12] = Drug level in brain of complete Freund's adjuvant-induced rat inflammatory pain model at 10 mg/kg, po administered after 23 hrs of adjuvant challenge measured after 1 hr; format: ADME, organism-based; set-up: dose 10 mg/kg, route oral; conditions: brain, read-out: Drug uptake; method in brief: as §1
# [13] = Ratio of drug level in brain to blood in complete Freund's adjuvant-induced rat inflammatory pain model at 10 mg/kg, po administered after 23 hrs of adjuvant challenge measured after 1 hr; format: ADME, organism-based; set-up: dose 10 mg/kg, route oral; conditions: brain and blood
# Method in brief: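 Rat CFA inflammatory pain model: oral dosing at 1, 3 or 10 mg/kg 23 h after intraplantar adjuvant; blood and brain sampled 1 h post-dose from the same animal; Br:Bl ratio is the mean from three animals.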
# [14] = Drug level in rat blood at 0.5 mg/kg/hr administered by infusion for 12 hrs; format: ADME, organism-based; conditions: intravenous, read-out: Drug uptake
# Method in brief: (§2)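 Steady-state 12 h infusion at 5 mL/kg/h to reach a target dose of 0.5 mg/kg/h; blood and brain concentrations measured. Data are the mean from three animals.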
# [15] = Drug level in rat brain at 0.5 mg/kg/hr administered by infusion for 12 hrs; format: ADME, organism-based; conditions: intravenous, read-out: Drug uptake; method in brief: as §2
# [16] = Drug level in rat blood at 0.5 mg/kg/hr administered by infusion for 1 hrs; format: ADME, organism-based; conditions: intravenous, read-out: Drug uptake
# Method in brief: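 Rat given a 1 h infusion; blood and brain concentrations measured.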
# [17] = Drug level in Landrace pig blood at 0.5 mg/kg/hr administered by infusion for 1 hrs; format: ADME, organism-based, Sus scrofa; conditions: intravenous, read-out: Drug uptake
# Method in brief: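 Landrace pig given a 1 h infusion; blood and brain concentrations measured in a single animal.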
# [18] = Clearance in Sprague-Dawley rat blood at 1 mg/kg administered by intravenous infusion for 1 hr; format: ADME, organism-based; set-up: dose 1 mg/kg, route intravenous
# Method in brief: (§3)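 Intravenous administration as a 1 h infusion of a 1 mg/kg dose. Rats were male Sprague-Dawley; dogs were beagle; monkeys were cynomolgus. Blood clearance, Vss and half-life determined.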
# [19] = Half life in Sprague-Dawley rat at 1 mg/kg administered by intravenous infusion for 1 hr; format: ADME, organism-based; set-up: dose 1 mg/kg, route intravenous; conditions: in vivo; method in brief: as §3
# [20] = Clearance in Beagle dog blood at 1 mg/kg administered by intravenous infusion for 1 hr; format: ADME, organism-based, Canis lupus familiaris; set-up: dose 1 mg/kg, route intravenous; method in brief: as §3
# [21] = Oral bioavailability in cynomolgus monkey at 3 mg/kg; format: ADME, organism-based, Macaca fascicularis; conditions: in vivo
# [22] = tested on: Hepatocyte; assay: Intrinsic clearance in rat hepatocytes measured per gram of live; format: ADME, cell-based, Liver
# Method in brief: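 Intrinsic clearance in hepatocytes expressed as mL/min/g liver. Cell densities were 0.15–0.2 × 10^6 cells/mL or 0.54–0.7 × 10^6 cells/mL.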
# Sequence of Prostacyclin receptor (P43119 whole entry): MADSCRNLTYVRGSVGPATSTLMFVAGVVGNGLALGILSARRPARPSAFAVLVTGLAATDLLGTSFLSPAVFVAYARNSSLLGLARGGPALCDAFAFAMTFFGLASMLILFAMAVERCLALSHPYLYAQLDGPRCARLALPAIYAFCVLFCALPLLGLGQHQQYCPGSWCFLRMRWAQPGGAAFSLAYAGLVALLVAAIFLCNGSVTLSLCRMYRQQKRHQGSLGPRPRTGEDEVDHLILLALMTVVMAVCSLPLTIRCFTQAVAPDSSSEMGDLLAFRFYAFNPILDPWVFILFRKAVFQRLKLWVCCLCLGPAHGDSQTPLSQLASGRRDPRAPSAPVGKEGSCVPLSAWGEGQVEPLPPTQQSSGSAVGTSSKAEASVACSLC
# Sequence of Prostaglandin F2-alpha receptor (P43088 whole entry): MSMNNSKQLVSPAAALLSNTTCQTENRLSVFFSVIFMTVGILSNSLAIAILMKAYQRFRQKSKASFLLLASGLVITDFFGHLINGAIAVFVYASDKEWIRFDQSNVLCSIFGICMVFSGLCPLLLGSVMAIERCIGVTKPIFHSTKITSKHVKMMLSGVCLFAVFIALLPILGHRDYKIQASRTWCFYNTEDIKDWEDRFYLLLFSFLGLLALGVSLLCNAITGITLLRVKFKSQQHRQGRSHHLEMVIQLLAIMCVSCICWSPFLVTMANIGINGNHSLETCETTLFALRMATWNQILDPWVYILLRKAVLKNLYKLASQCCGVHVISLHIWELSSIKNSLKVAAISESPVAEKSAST
compound,measurement,setting,value
O=C([O-])c1cccc(Cc2cc(Cl)ccc2OCc2ccc(Cl)cc2F)n1.[Na+],efflux ratio at 1 h,[1],0.9
same,logD,[2],2.1
same,Ki,[3],7.94 nM
same,ED50,[4],2.6 mg/kg
same,solubility at 0.5 h,[5],60 µg/mL
same,IC50,[6],> 10000 nM
same,IC50,[7],> 1000 nM
same,Ki,[8],10 nM
same,concentration at 1 h,[9],2390 nM
same,concentration at 1 h,[10],1510 nM
same,concentration at 1 h,[11],175 nM
same,concentration at 1 h,[12],501 nM
same,Kp at 1 h,[13],0.39
same,concentration at 12 h,[14],955 nM
same,concentration at 12 h,[15],225 nM
same,concentration at 1 h,[16],1800 nM
same,concentration at 1 h,[17],2300 nM
same,clearance,[18],19 mL/min/kg
same,half-life,[19],2.3 h
same,clearance,[20],18 mL/min/kg
same,bioavailability,[21],7%
same,clearance,[22],2.1 mL/min/g
